# Results: ChEMBL document CHEMBL4014350, “Alkoxyurea-Based Histone Deacetylase Inhibitors Increase Cisplatin Potency in Chemoresistant Cancer Cell Lines” (J Med Chem, 2017)
# Columns and labels:
# [1] = target: T1, Histone deacetylase 1/6 (Homo sapiens) (UniProt Q13547+Q9UBN7); test: Inhibition of HDAC1/HDAC6 in human Cal27CisR cells assessed as potentiation of 5 uM cisplatin-induced cytotoxicity by measuring combination index at 800 uM preincubated for 48 hrs followed by cisplatin treatment measured after 72 hrs by MTT assay; type: cell-based
# T1 sequence (Q13547 whole entry, looked up): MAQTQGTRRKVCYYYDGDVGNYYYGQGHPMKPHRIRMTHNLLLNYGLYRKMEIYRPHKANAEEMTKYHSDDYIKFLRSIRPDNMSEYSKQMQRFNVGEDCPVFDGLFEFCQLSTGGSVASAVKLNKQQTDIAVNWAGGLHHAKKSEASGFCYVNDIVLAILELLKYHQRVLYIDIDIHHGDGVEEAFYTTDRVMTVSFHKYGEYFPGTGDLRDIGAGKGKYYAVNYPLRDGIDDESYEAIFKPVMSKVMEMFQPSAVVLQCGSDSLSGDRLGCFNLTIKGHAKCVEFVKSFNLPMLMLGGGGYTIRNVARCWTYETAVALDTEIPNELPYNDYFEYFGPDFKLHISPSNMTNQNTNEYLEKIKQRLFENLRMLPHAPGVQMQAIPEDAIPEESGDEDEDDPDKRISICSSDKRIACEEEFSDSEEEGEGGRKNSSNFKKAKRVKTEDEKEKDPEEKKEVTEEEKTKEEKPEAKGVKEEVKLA
# T1 sequence (Q9UBN7 whole entry, looked up): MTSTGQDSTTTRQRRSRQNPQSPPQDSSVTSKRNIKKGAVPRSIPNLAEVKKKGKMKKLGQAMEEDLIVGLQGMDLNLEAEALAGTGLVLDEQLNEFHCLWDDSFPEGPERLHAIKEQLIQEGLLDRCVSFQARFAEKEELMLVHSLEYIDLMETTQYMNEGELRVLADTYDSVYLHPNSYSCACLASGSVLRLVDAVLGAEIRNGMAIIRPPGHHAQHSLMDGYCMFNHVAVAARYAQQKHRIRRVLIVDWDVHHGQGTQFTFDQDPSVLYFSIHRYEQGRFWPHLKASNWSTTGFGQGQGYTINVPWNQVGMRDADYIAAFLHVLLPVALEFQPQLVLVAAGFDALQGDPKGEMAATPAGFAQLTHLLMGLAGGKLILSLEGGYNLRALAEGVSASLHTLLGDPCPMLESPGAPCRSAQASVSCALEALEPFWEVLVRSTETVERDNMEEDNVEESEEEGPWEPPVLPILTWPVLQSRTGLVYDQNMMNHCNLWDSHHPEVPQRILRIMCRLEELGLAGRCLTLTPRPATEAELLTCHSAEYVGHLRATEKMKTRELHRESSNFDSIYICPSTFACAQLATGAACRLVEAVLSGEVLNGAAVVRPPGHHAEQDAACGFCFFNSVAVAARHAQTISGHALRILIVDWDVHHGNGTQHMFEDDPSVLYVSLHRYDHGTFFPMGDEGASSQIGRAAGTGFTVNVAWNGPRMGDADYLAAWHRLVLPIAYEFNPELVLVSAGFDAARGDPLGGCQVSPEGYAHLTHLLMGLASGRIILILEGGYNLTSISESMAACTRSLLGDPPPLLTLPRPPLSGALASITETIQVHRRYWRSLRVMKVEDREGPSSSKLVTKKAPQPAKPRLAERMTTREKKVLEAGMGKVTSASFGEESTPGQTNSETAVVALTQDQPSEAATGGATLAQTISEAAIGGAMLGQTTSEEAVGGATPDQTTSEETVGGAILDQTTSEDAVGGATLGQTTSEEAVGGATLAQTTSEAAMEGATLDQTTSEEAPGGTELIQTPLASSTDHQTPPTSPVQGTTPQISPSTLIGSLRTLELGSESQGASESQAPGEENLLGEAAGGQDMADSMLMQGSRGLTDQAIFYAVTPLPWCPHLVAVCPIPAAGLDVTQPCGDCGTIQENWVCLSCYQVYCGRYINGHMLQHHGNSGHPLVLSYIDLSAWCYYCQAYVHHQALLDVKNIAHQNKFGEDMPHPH
# In short: (§1)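 Cal27 and cisplatin-resistant Cal27CisR cells were preincubated with the HDAC inhibitor for 48 h, then given cisplatin in combination. Viability was read by MTT after 72 h. The combination index was computed by the Chou–Talalay method: CI > 1 is antagonism, CI = 1 is additive, and CI < 0.9 is synergism. Points with fraction affected below 0.20 were flagged.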
# CAL-27 [2] = test: Potentiation of 5 uM cisplatin-induced cytotoxicity against human CAL27 cells assessed as decrease in cell viability by measuring combination index at 600 uM preincubated for 48 hrs followed by cisplatin treatment measured after 72 hrs by MTT assay; type: functional; details: in the assay text read “at 600 nM” for “at 600 uM”
# In short: (§2)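 HDAC inhibitor was added 48 h before cisplatin, then cells were exposed to cisplatin for 72 h and viability was read by MTT assay. Combination index was computed by the Chou–Talalay method: CI > 1 is antagonism, CI = 1 additive, CI < 0.9 synergism. Points with fraction affected below 0.20 were flagged.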
# [3] = target: T1, Histone deacetylase 1/6 (Homo sapiens); test: Inhibition of HDAC1/HDAC6 in human Cal27CisR cells assessed as potentiation of 5 uM cisplatin-induced cytotoxicity by measuring combination index at 600 uM preincubated for 48 hrs followed by cisplatin treatment measured after 72 hrs by MTT assay; type: cell-based; in short: as §1
# CAL-27 [4] = test: Potentiation of 2 uM cisplatin-induced cytotoxicity against human CAL27 cells assessed as decrease in cell viability by measuring combination index at 700 uM preincubated for 48 hrs followed by cisplatin treatment measured after 72 hrs by MTT assay; type: functional; details: in the assay text read “at 700 nM” for “at 700 uM”; in short: as §2
# Homo sapiens = species on record: Homo sapiens; test: Selectivity index, ratio of IC50 for human recombinant HDAC8 to IC50 for full length human recombinant N-terminal GST-tagged HDAC6 expressed in baculovirus infected sf9 cells
# In short: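 Ratio of isolated-enzyme IC50 values. HDAC1, HDAC6 and HDAC8 IC50s were each the mean ± SD of three independent experiments.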
# CAL-27 [5] = test: Potentiation of 0.316 uM cisplatin-induced cytotoxicity against human CAL27 cells assessed as decrease in cell viability by measuring combination index at 800 uM preincubated for 48 hrs followed by cisplatin treatment measured after 72 hrs by MTT assay; type: functional; details: in the assay text read “at 800 nM” for “at 800 uM”; in short: as §1
# [6] = target: T1, Histone deacetylase 1/6 (Homo sapiens); test: Inhibition of HDAC1/HDAC6 in human Cal27CisR cells assessed as potentiation of 3.16 uM cisplatin-induced cytotoxicity by measuring combination index at 500 nM preincubated for 48 hrs followed by cisplatin treatment measured after 72 hrs by MTT assay
# [7] = target: T1, Histone deacetylase 1/6 (Homo sapiens); test: Inhibition of HDAC1/HDAC6 in human Cal27CisR cells assessed as potentiation of 10 uM cisplatin-induced cytotoxicity by measuring combination index at 800 nM preincubated for 48 hrs followed by cisplatin treatment measured after 72 hrs by MTT assay
# [8] = Inhibition of HDAC in human CAL27 cells using Boc-Lys(epsilon-Ac)-AMC as substrate preincubated for 18 hrs followed by substrate addition measured after 3 hrs by fluorescence assay; type: cell-based; details: CAL-27
# [9] = Inhibition of HDAC in human A2780CisR cells using Boc-Lys(epsilon-Ac)-AMC as substrate preincubated for 18 hrs followed by substrate addition measured after 3 hrs by fluorescence assay; type: cell-based
# [10] = Inhibition of HDAC in human A2780 cells using Boc-Lys(epsilon-Ac)-AMC as substrate preincubated for 18 hrs followed by substrate addition measured after 3 hrs by fluorescence assay; type: cell-based
# [11] = target: T1, Histone deacetylase 1/6 (Homo sapiens); test: Inhibition of HDAC1/HDAC6 in human Cal27CisR cells assessed as potentiation of 1 uM cisplatin-induced cytotoxicity by measuring combination index at 800 uM preincubated for 48 hrs followed by cisplatin treatment measured after 72 hrs by MTT assay; type: cell-based
# In short: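 Cal27CisR cells preincubated 48 h with the HDAC inhibitor, then exposed to cisplatin for 72 h. Viability read by MTT. Combination index calculated by the Chou–Talalay method: CI > 1 antagonism, CI = 1 additive, CI < 0.9 synergism. Points with fraction affected below 0.20 are flagged. Values are the mean of three experiments.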
# ONS-76 = test: Antiproliferative activity against human ONS76 cells after 72 hrs by Celltiter-Glo assay; type: functional, cell-based; details: ONS-76, 72 h
# CAL-27 [12] = test: Potentiation of 5 uM cisplatin-induced cytotoxicity against human CAL27 cells assessed as decrease in cell viability by measuring combination index at 700 uM preincubated for 48 hrs followed by cisplatin treatment measured after 72 hrs by MTT assay; type: functional; details: in the assay text read “at 700 nM” for “at 700 uM”; in short: as §2
# [13] = target: T1, Histone deacetylase 1/6 (Homo sapiens); test: Inhibition of HDAC1/HDAC6 in human Cal27CisR cells assessed as potentiation of 1 uM cisplatin-induced cytotoxicity by measuring combination index at 500 nM preincubated for 48 hrs followed by cisplatin treatment measured after 72 hrs by MTT assay
# [14] = target: T1, Histone deacetylase 1/6 (Homo sapiens); test: Inhibition of HDAC1/HDAC6 in human Cal27CisR cells assessed as potentiation of 3.16 uM cisplatin-induced cytotoxicity by measuring combination index at 700 nM preincubated for 48 hrs followed by cisplatin treatment measured after 72 hrs by MTT assay
# [15] = Inhibition of HDAC in human Cal27CisR cells using Boc-Lys(epsilon-Ac)-AMC as substrate preincubated for 18 hrs followed by substrate addition measured after 3 hrs by fluorescence assay; type: cell-based
# CAL-27 [16] = test: Potentiation of 1 uM cisplatin-induced cytotoxicity against human CAL27 cells assessed as decrease in cell viability by measuring combination index at 700 uM preincubated for 48 hrs followed by cisplatin treatment measured after 72 hrs by MTT assay; type: functional; in short: as §2
# [17] = target: T1, Histone deacetylase 1/6 (Homo sapiens); test: Inhibition of HDAC1/HDAC6 in human Cal27CisR cells assessed as potentiation of 5 uM cisplatin-induced cytotoxicity by measuring combination index at 700 uM preincubated for 48 hrs followed by cisplatin treatment measured after 72 hrs by MTT assay; type: cell-based; in short: as §1
# Histone deacetylase 1 = Histone deacetylase 1 (Homo sapiens, UniProt Q13547); test: Inhibition of recombinant full length human C-terminal FLAG/His-tagged HDAC1 expressed in baculovirus infected sf9 cells using Z-(Ac)Lys-AMC as substrate measured after 90 mins by fluorescence assay
# Sequence of Histone deacetylase 1 (Q13547 whole entry): as the sequence (Q13547 whole entry, looked up) above
# [18] = target: T1, Histone deacetylase 1/6 (Homo sapiens); test: Inhibition of HDAC1/HDAC6 in human Cal27CisR cells assessed as potentiation of 5 uM cisplatin-induced cytotoxicity by measuring combination index at 500 uM preincubated for 48 hrs followed by cisplatin treatment measured after 72 hrs by MTT assay; type: cell-based; in short: as §1
IC50 [8],IC50 [9],IC50 [10],IC50 [15],IC50 (Histone deacetylase 1),Structure (SMILES),CI [1],CI (CAL-27 [2]),CI [3],CI (CAL-27 [4]),Ratio IC50 (Homo sapiens),CI (CAL-27 [5]),CI [6],CI [7],CI [11],IC50 (ONS-76),CI (CAL-27 [12]),CI [13],CI [14],CI (CAL-27 [16]),CI [17],also measured
900 nM,500 nM,1000 nM,700 nM,51.9 nM,COc1cc(NC(=O)NOCCCCCC(=O)NO)c2ncccc2c1,0.37,0.34,0.6,0.43,> 100,<0.2,< 0.2,0.35,0.81,2670 nM,0.32,< 0.2,0.56,0.63,0.41,CI [18]: 0.96
600 nM,400 nM,900 nM,500 nM,77.3 nM,COc1cc(NC(=O)NOCCCCCC(=O)NO)c2nccc(C)c2c1,0.23,0.33,0.25,0.36,> 100,0.56,0.71,0.23,1.09,590 nM,0.41,< 0.2,0.28,0.43,0.21,CI [18]: 0.28
500 nM,500 nM,1700 nM,500 nM,43.2 nM,COc1cc(NC(=O)NOCCCCCC(=O)NO)c2nc(OC)cc(C)c2c1,0.26,0.49,0.2,0.6,550,0.84,0.26,0.23,0.65,650 nM,0.64,0.56,0.28,0.61,0.23,CI [18]: 0.19
